# pIC50: −log10 of the molar value.
# How the values were obtained:
# Format in all cases: functional, cell-based
# [1] = tested on: 5TGM1; experiment: (§1) Cytotoxicity against mouse 5TGM1 cells after 48 to 72 hrs by SRB assay
# Summary of the method: (§2)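 Cells seeded in triplicate at 3,000 per well in RPMI with 10% fetal bovine serum; drugs added after 24 h at six or more concentrations (1–18 nM in the dose-response figure). Exposure 72 h per methods and figure legend, 48 h per table footnote. Sulforhodamine B colorimetric read-out. IC50 from growth-inhibition curve, mean ±SD of at least 3 independent experiments.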
# [2] = as §1; summary of the method: as §2
# [3] = tested on: RPMI-8226; experiment: Cytotoxicity against human RPMI8226 cells after 48 to 72 hrs by SRB assay; summary of the method: as §2
Structure (SMILES),inhibition [1],pIC50 [2],pIC50 [3],inhibition [3]
CC(C)C[C@H](NC(=O)[C@H](CC(C)C)NC(=O)[C@H](CC(C)C)NC(=O)OCc1ccccc1)B(O)O,Dose-dependent effect,8.04,7.86,Dose-dependent effect
CC(C)C[C@H](NC(=O)[C@H](Cc1ccccc1)NC(=O)c1cnccn1)B(O)O [BORTEZOMIB],Dose-dependent effect,8.17,8.02,Dose-dependent effect
CC(C)C[C@H](NC(=O)[C@H](Cc1ccc(OCCCC(=O)NCCCC(O)(P(=O)(O)O)P(=O)(O)O)cc1)NC(=O)c1cnccn1)B(O)O,Dose-dependent effect,8.03,7.94,Dose-dependent effect
CC(C)C[C@H](NC(=O)[C@H](Cc1ccccc1)NC(=O)c1cnc(C(=O)NCCCC(O)(P(=O)(O)O)P(=O)(O)O)cn1)B(O)O,Dose-dependent effect,8.12,7.99,Dose-dependent effect
CC(C)C[C@H](NC(=O)[C@H](CC(C)C)NC(=O)[C@H](CC(C)C)NC(=O)OCc1ccc(C(=O)NCCCC(O)(P(=O)(O)O)P(=O)(O)O)cc1)B(O)O,Dose-dependent effect,8.31,7.90,Dose-dependent effect
